From ChEMBL document CHEMBL1142645, “New variotin analogues from Aspergillus viridi-nutans” (2000)
In brackets after ≈: the same amount, converted by molar mass. Activity calls are given as the source filed them. The rule behind the calls is not given here.

Assays:
Eremothecium coryli [1] = test: Antifungal activity against Nematospora coryli ATCC 10647 upto 100 ug/mL after 24 hrs by microtiter plate assay; format: functional, organism-based
Outline: (§1)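 Broth microdilution in microtiter plates, following an earlier published method. Each test fungus was inoculated at 1×10^5 spores/mL. Plates were incubated for 24 h at 27 °C, and antifungal activity was then scored.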

Paecilomyces variotii [2] = test: Antifungal activity against Paecilomyces variotii ETH 114646 upto 100 ug/mL after 24 hrs by microtiter plate assay; format: functional, organism-based; outline: as §1
Fusarium oxysporum = test: Antifungal activity against Fusarium oxysporum CBS 149.25 upto 100 ug/mL after 24 hrs by microtiter plate assay; format: functional, organism-based; outline: as §1
Rhodotorula glutinis [3] = test: Antifungal activity against Rhodotorula glutinis ATCC 26085 upto 100 ug/mL after 24 hrs by microtiter plate assay; format: functional, organism-based; outline: as §1
Nadsonia fulvescens [4] = test: Antifungal activity against Nadsonia fulvescens ATCC 24236 upto 100 ug/mL after 24 hrs by microtiter plate assay; format: functional, organism-based; outline: as §1
Paecilomyces variotii [5] = test: Antifungal activity against Paecilomyces variotii ETH 114646 after 24 hrs by microtiter plate assay; format: functional; outline: as §1
Eremothecium coryli [6] = test: Antifungal activity against Nematospora coryli ATCC 10647 after 24 hrs by microtiter plate assay; format: functional; conditions: ATCC 10647, 24 h; outline: as §1
Nadsonia fulvescens [7] = test: Antifungal activity against Nadsonia fulvescens ATCC 24236 after 24 hrs by microtiter plate assay; format: functional; conditions: ATCC 24236, 24 h; outline: as §1
Rhodotorula glutinis [8] = test: Antifungal activity against Rhodotorula glutinis ATCC 26085 after 24 hrs by microtiter plate assay; format: functional; conditions: ATCC 26085, 24 h; outline: as §1
HL-60 = test: Cytotoxicity against human HL60 cells by Giemsa staining; format: functional
HeLa = test: Cytotoxicity against human HeLa S3 cells by Giemsa staining; format: functional
L1210 = test: Cytotoxicity against mouse L1210 cells by Giemsa staining; format: functional

| SMILES | Activity (Eremothecium coryli [1]) | Activity (Paecilomyces variotii [2]) | Activity (Fusarium oxysporum) | Activity (Rhodotorula glutinis [3]) | Activity (Nadsonia fulvescens [4]) | MIC (Paecilomyces variotii [5]) [µg/mL] | MIC (Eremothecium coryli [6]) [µg/mL] | MIC (Nadsonia fulvescens [7]) [µg/mL] | MIC (Rhodotorula glutinis [8]) [µg/mL] | IC90 (HL-60) [µg/mL] | IC90 (HeLa) [µg/mL] | IC90 (L1210) [µg/mL] |
| --- | --- | --- | --- | --- | --- | --- | --- | --- | --- | --- | --- | --- |
| CCCCC(/C=C(C)/C=C/C=C/C(=O)N1CCCC1CO)OC (configuration not stated) | inactive | inactive | inactive | inactive | inactive |  |  |  |  |  |  |  |
| CCCC[C@@H](O)/C=C(C)/C=C/C=C/C(=O)N1CCCC1=O [PECILOCIN] |  |  |  |  |  | 1 (≈ 3.43 µM) | 1 (≈ 3.43 µM) | 1 (≈ 3.43 µM) | 1 (≈ 3.43 µM) |  |  |  |
| CCCCC(O)/C=C(C)/C=C/C=C/C(=O)N1CCCC1CO (configuration not stated) [VIRIDITIN] | inactive | inactive | inactive | inactive | inactive |  |  |  |  | 25 (≈ 81.3 µM) | 25 (≈ 81.3 µM) | 25 (≈ 81.3 µM) |
